Compounds with a hit are over-represented: about 0.74% of the library has one in this group of screens.
Tn7 DDE FP – inhibitors of Tn7 peptide binding to fibrin DD(E), primary screen, biochemical, fluorescence polarization, human fibrin, Tn7 probe. Fibrinogen beta chain (Homo sapiens), P02675. FP displacement of FITC-Tn7 peptide from fibrin DD(E); 0% = median of compound wells per plate. inhibition, % at 8.3 µM. hit rate 0.13% among 370,000. AID 720508, 2013;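 active = inhibition above the mean of compounds falling within the control limits plus 3 SD of them, cut at about 14% in these data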
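Assay system: Human fibrin DD(E) protein | Medium: Tris buffer with calcium and detergent, pH 7.8 | Reagent: 0.1 µM fluorescent Tn7 | Compound dosing: Single point at 8.3 µM | Times: 10 min preincubation, 3 h with tracer, room temperature | Detection: Fluorescence polarization of the labelled Tn7 tracer | Controls: Aha-Tn7 high control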
DDE Tn6 FP inh – inhibitors of Tn6 peptide binding to fibrin DD(E), primary screen, biochemical, fluorescence polarization, human fibrin, Tn6 probe | Fibrinogen beta chain (Homo sapiens), P02675 | Fibrin DD(E) TRITC-Tn6 fluorescence polarization displacement | inhibition, % at 8.3 µM | hit rate 0.21% among 370,000 | AID 720509, 2013;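 active = inhibition above a per-campaign cutoff: mean of compounds within control limits plus 3 SD, cut at about 15% in these data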
ARFGAP1 inhibitor – inhibitors of rat ARFGAP1 GAP activity, primary screen, biochemical, fluorescence polarization, GDP tracer; Arfgap1-stimulated ARF1 GTP hydrolysis, GDP FP detection; inhibition, % at 16.5 µM; hit rate 0.26% among 360,000;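 active = inhibition above a per-plate limit, mean inhibition of low control wells plus 3 SD, cut at about 25% in these data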
Target sequence (Q62848 1-136 limits assumed): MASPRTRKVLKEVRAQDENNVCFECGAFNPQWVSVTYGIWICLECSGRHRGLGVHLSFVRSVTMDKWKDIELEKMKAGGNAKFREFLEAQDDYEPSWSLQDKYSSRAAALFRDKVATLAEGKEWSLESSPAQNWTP
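Material – truncated rat Arfgap1 GAP domain · Buffer or medium – HEPES-based buffer, pH 7.5 · Reagent – human ARF1(Δ1-17)-GTP substrate · Dosing – 16.5 µM single point, 1.26% DMSO · Schedule – GTP hydrolysis reaction 2 h at 25 °C · Technique – GDP detection by fluorescence polarization · Benchmarks – No-Arfgap1 wells (100%) versus DMSO full-reaction wells (0%) · Repeats – single replicate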
ASAP1 inh – inhibitors of human ASAP1 ArfGAP activity, primary screen, biochemical, fluorescence polarization; Arf-GAP with SH3 domain, ANK repeat and PH domain-containing protein 1 (Homo sapiens), …; hit rate 0.19% among 360,000; ASAP1-stimulated ARF1 GTP hydrolysis, GDP FP detection; AID 624377, 2012; inhibition, % at 16.5 µM; in the data active = inhibition above about 25%
Target sequence (Q9ULH1 325-724 limits assumed): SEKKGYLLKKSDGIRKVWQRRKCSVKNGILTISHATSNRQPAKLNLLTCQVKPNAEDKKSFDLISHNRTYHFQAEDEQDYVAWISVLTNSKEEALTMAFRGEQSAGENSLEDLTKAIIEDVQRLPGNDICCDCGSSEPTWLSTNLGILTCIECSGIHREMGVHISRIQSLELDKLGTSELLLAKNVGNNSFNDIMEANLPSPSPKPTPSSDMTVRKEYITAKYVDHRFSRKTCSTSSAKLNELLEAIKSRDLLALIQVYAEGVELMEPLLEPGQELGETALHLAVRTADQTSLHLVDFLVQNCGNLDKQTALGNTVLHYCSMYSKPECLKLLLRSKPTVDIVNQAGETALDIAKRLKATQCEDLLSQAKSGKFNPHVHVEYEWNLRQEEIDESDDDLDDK
ARFGAP1 inh conf – ARFGAP1 inhibitor hit confirmation, biochemical, fluorescence polarization, triplicate; shares compounds with ARFGAP1 inhibitor; ARFGAP1-stimulated ARF1 GTP hydrolysis, GDP tracer FP; hit rate 30% among 890; inhibition, % at 16.5 µM; AID 651608, 2012;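 active = average inhibition over triplicates above the hit cutoff set in the earlier primary screen, cut at about 25% in these data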
A number is an active result; n = inactive; x = no result shown; + = active, no number.

SMILES | Tn7 DDE FP | DDE Tn6 FP inh | ARFGAP1 inhibitor | ASAP1 inh | ARFGAP1 inh conf
CCOC(=O)Cc1csc(NC(=O)CN2C(=O)c3ccccc3S2(=O)=O)n1 | n | n | 33.0 | n | n
Cc1ccccc1NC(=O)Cc1nc(COC(=O)c2cc([N+](=O)[O-])ccc2N)cs1 | n | n | 29.1 | n | n
COc1ccc(CNC(=O)c2sc(=O)n(Cc3ccc(-c4ccccc4)cc3)c2C)cc1OC | n | n | 26.2 | n | n
C[C@H](O)[C@@H]1CN2CCc3ccc(-c4ccc5c(c4)OCO5)cc3[C@@H]2C[C@@H]1N(C)Cc1cc(Cl)cc(Cl)c1 | n | n | n | n | x
COCCCNC(=O)C[C@H]1C[C@@]2(C(=O)OC)C(=C[C@H](C(C)(C)C)O[C@@H]2C)N(CCc2ccc(OC)c(OC)c2)C1=O | n | n | n | n | x
CC(C(=O)N1CCCCC1)N(C)CC(=O)Nc1ccc(F)c(F)c1F (centres undefined) | n | n | 25.8 | n | n
CC(=O)Nc1ccc(N2C(=O)CSC2c2ccc(F)cc2)cc1 (centres undefined) | n | n | n | n | x
CCOC(=O)C1=C(CBr)NC(=O)NC1C (centres undefined) | n | n | 32.7 | n | n
O=C1Nc2ccccc2C1=Nc1cccc([N+](=O)[O-])c1 | n | n | n | n | x
COC(=O)C1=CC(=O)N2CCN=C2S1 | n | n | n | n | x
CCCCNc1ccc2c(c1)OC[C@H](C)NS2(=O)=O | n | n | n | n | x
CCOC(=O)Cc1csc(NC(=O)CN2C(=O)c3ccccc3C2=O)n1 | n | n | n | n | x
COc1cc(CN2CCN(c3ncc(Cc4ccccc4)cn3)CC2)cc(OC)c1 | n | n | n | n | x
CC(=O)c1cccc(NC(=O)CN(C)Cc2ccc(OC(F)F)cc2)c1 | n | n | 42.0 | n | n
COc1ccccc1Cc1c(-c2ccccc2)nc2ccc(C)cn12 | n | n | n | n | x
Nn1cnnc1N/N=C\c1ccc(-c2ccccc2[N+](=O)[O-])o1 | n | n | 27.5 | n | n
S=C(NN=C1CCCCC1=NNC(=S)N1CCOCC1)N1CCOCC1 | n | n | n | n | x
CC(=O)c1cccc(Nc2nc(-c3ccccc3)nc3ccccc23)c1 | n | n | n | n | x
Cc1ccc(-n2c(CNc3ccc(F)cc3)nnc2SCC(=O)NCc2ccco2)cc1 | n | n | n | n | x
O=C(COC(=O)C1CCC1)Nc1cc(S(=O)(=O)N2CCCCC2)ccc1Cl | n | n | n | n | x
O=C(O)CC1(C(=O)O)CC2C=CC1C2 (centres undefined) | n | n | 25.3 | n | n
COc1ccc(OC)c(-n2nnnc2SCC(=O)Nc2ccc3c(c2)OCCO3)c1 | n | n | 48.9 | n | 45.0
COc1cc(CNc2cccc3c2S(=O)(=O)N([C@H](C)c2ccccc2)C[C@@H](COCc2ccccc2)O3)cc(OC)c1OC | n | n | n | n | x
COc1ccc(-n2c(SCC(=O)O)nc3sc4c(c3c2=O)CCCC4)cc1 | n | n | 35.2 | n | 51.6
O=C(Nc1ccc(Nc2ccncc2)cc1)c1ccc(Nc2ccnc3ccc([N+](=O)[O-])cc23)cc1[N+](=O)[O-] | n | n | 74.1 | n | +
SMILES | Tn7 DDE FP | DDE Tn6 FP inh | ARFGAP1 inhibitor | ASAP1 inh | ARFGAP1 inh conf
C=CCN=C1NC(c2cccc(F)c2)C(C(=O)OC)=C(C)N1Cc1cccc(C(F)(F)F)c1 (centres undefined) | n | n | n | n | x
Cc1ccccc1NC(=O)CCS(=O)(=O)c1ccccc1 | n | n | x | x | x
COc1ccc(-n2c(=S)[nH]c3cc(C(=O)Nc4ccc(F)cc4)ccc3c2=O)c(OC)c1 | n | n | 25.5 | n | n
COc1cc(OC)cc(C(=O)Nc2ccccc2-c2nnn(CC(=O)Nc3cc(C)on3)n2)c1 | n | n | 25.0 | n | 30.7
COc1ccc(C(CNC(=O)C(=O)NC2CCCC2)N2CCN(C)CC2)cc1 (centres undefined) | n | n | n | n | x
Cc1cccc(N2C(=O)C(Oc3ccc(Cl)cc3Cl)C2C(=O)O)c1C (centres undefined) | n | n | 25.0 | n | n
COC(=O)/C(C#N)=C/c1ccc(C)o1 | n | n | 24.7 | n | n
C[C@@H]1CN([C@@H](C)CO)C(=O)CCCn2cc(nn2)CO[C@H]1CN(C)C(=O)Nc1ccccc1 | n | n | n | n | x
O=C(Nc1nc(-c2cccc3ccccc23)cs1)c1ccc2c(c1)S(=O)(=O)c1ccccc1C2=O | n | n | 34.0 | n | n
NC1=NC(=O)/C(=C/c2cccc(-c3ccc(S(N)(=O)=O)cc3)c2)S1 | n | n | 27.7 | n | n
COc1ccc(-n2c(SCC(N)=O)nc3sc4c(c3c2=O)CCN(C)C4)cc1 | n | n | 37.3 | n | 37.1
CCCOc1ccc(-c2cc(C(=O)NCC3CCCO3)c3ccccc3n2)cc1 (centres undefined) | n | n | 27.0 | n | n
Cc1cc(C)n2nc(SCC(=O)N/N=C/c3ccccc3F)nc2n1 | n | n | 26.7 | n | n
COc1cccc(/C=N/Nc2cc(N3CCOCC3)ncn2)c1O | n | n | 29.2 | n | 42.6
Cc1c(Cl)cnc(NC(=O)COC(=O)/C=C/c2ccco2)c1Cl | n | n | n | n | x
N#Cc1c(-c2ccc(Br)cc2)cc(-c2cccnc2)nc1N | n | n | n | n | x
O=C1CC(O)C(Cc2ccccc2)N1 (centres undefined) | n | n | n | n | x
COC(=O)[C@]12C[C@H](CC(=O)NCc3cccc4ccccc34)C(=O)N(CCC3=CCCCC3)C1=C[C@H](COCc1ccccc1)O[C@@H]2C | n | n | n | n | x
COc1ccc(-n2c(SCCNCCO)nc3sc4c(c3c2=O)CCCC4)cc1 | n | n | 32.0 | n | n
NC(=O)c1ccc(N=C2C(=O)Nc3ccc([N+](=O)[O-])cc32)cc1 | n | n | 36.9 | 39.8 | n
Cc1ccnc(Nc2ccc(CCO)cc2)n1 | n | n | 27.1 | n | n
O=C(c1cc2ccccc2o1)N1CCN(Cc2nc3ccccc3s2)CC1 | n | n | 25.7 | n | n
O=C(COC(=O)C12CC3CC(CC(C3)C1)C2)N1CCN(S(=O)(=O)c2ccccc2)CC1 | n | n | 28.8 | n | n
CC(=O)OCC(=O)Nc1cc(S(=O)(=O)N2CCCCCC2)ccc1Cl | n | n | 25.2 | n | n
COc1cccc(NC(=O)CN(C)C(=O)c2ccc(N3CCOCC3)c([N+](=O)[O-])c2)c1 | n | n | n | n | x
COc1ccccc1CNC(=O)C/C(C)=N/NC(=O)Cc1ccc(Cl)cc1 | n | n | n | n | x
OC(c1ccc(-c2ccccc2)cc1)c1ncc(-c2ccc(C(F)(F)F)cc2)[nH]1 (centres undefined) | n | n | 39.3 | n | n

High-throughput results deposited in PubChem by The Scripps Research Institute Molecular Screening Center.
